Measured values taken from ChEMBL document CHEMBL3875169, “Synthesis, in vitro anticancer and antibacterial activities and in silico studies of new 4-substituted 1,2,3-triazole-coumarin hybrids” (Eur J Med Chem, 2016).
Values after ≈ are worked out from the molar mass of the structure shown.

Assays:
[1] = Growth inhibition of human A549 cells after 72 hrs by MTT assay; format: functional, cell-based; conditions: A549, 72 h
How it was run: (§1)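 Monolayers in DMEM with 10% FBS, 2 mM L-glutamine and penicillin/streptomycin, 37 °C, 5% CO2; 5000 cells/well seeded day 0. Compounds added as five 10-fold dilutions (0.01–100 µM), DMSO ≤0.1%, for 72 h. MTT absorbance converted to percentage growth (NIH formulas); IC50 by linear regression between bracketing concentrations, highest concentration reported with ">" when not reached. Quadruplicate points, three experiments.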

[2] = Growth inhibition of human HepG2 cells after 72 hrs by MTT assay; format: functional, cell-based; conditions: HepG2, 72 h; how it was run: as §1
[3] = Growth inhibition of human HeLa cells after 72 hrs by MTT assay; format: functional, cell-based; how it was run: as §1
[4] = Growth inhibition of human CFPAC-1 cells after 72 hrs by MTT assay; format: functional, cell-based; conditions: CFPAC-1, 72 h; how it was run: as §1
[5] = Growth inhibition of human WI38 cells after 72 hrs by MTT assay; format: cell-based; conditions: WI-38, 72 h; how it was run: as §1
[6] = Growth inhibition of human SW620 cells after 72 hrs by MTT assay; format: functional, cell-based; conditions: SW-620, 72 h; how it was run: as §1
Klebsiella pneumoniae = test: Antibacterial activity against ESBL-producing Klebsiella pneumoniae ATCC 27736 after 16 to 20 hrs by broth microdilution method; format: functional
How it was run: (§2)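 Broth microdilution per CLSI in cation (Ca2+, Mg2+)-adjusted Mueller-Hinton broth; compounds in serial two-fold dilutions, 256–0.25 µg/mL; direct colony suspension inoculum, final 5 x 10^5 CFU/mL; 35 ± 2 °C, 16–20 h, ambient air. MIC is the lowest concentration completely inhibiting visible growth versus growth control; with trailing, endpoint read at ≥80% growth reduction. E. coli ATCC 25922 and P. aeruginosa ATCC 27853 served as QC.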

Enterococcus faecalis = test: Antibacterial activity against Enterococcus faecalis after 16 to 20 hrs by broth microdilution method; format: functional; how it was run: as §2
Acinetobacter baumannii = test: Antibacterial activity against Acinetobacter baumannii ATCC 19606 after 16 to 20 hrs by broth microdilution method; format: functional; how it was run: as §2
Pseudomonas aeruginosa = test: Antibacterial activity against Pseudomonas aeruginosa ATCC 27853 after 16 to 20 hrs by broth microdilution method; format: functional; how it was run: as §2
Staphylococcus aureus = test: Antibacterial activity against Staphylococcus aureus ATCC 25923 after 16 to 20 hrs by broth microdilution method; format: functional; how it was run: as §2
Escherichia coli = test: Antibacterial activity against Escherichia coli ATCC 25925 after 16 to 20 hrs by broth microdilution method; format: functional; conditions: read-out: MIC=>80; how it was run: as §2
A549 = test: Selectivity index, ratio of IC50 for […] cells to IC50 for human A549 cells; format: functional

| Structure (SMILES) | IC50 [1] [µM] | IC50 [2] [µM] | IC50 [3] [µM] | IC50 [4] [µM] | IC50 [5] [µM] | IC50 [6] [µM] | MIC80 (Klebsiella pneumoniae) [µg/mL] | MIC80 (Enterococcus faecalis) [µg/mL] | MIC80 (Acinetobacter baumannii) [µg/mL] | MIC80 (Pseudomonas aeruginosa) [µg/mL] | MIC80 (Staphylococcus aureus) [µg/mL] | MIC (Escherichia coli) [µg/mL] | Ratio IC50 (A549) |
| --- | --- | --- | --- | --- | --- | --- | --- | --- | --- | --- | --- | --- | --- |
| CC(C)(C)OC(=O)N1CCN(C(=S)SCc2cn(Cc3cc(=O)oc4cc(O)ccc34)nn2)CC1 | 35.4 | 56.9 | 48 | 88.5 | 2.82 | > 100 | – | – | – | – | – | – | – |
| Cc1ccc2nc(-c3ccc(NCc4cn(Cc5cc(=O)oc6cc(O)ccc56)nn4)cc3)sc2c1 | 16.2 | 52.8 | 7.26 | 10.5 | – | 90 | – | – | – | – | – | – | – |
| Cn1c(-c2cn(Cc3cc(=O)oc4cc(O)ccc34)nn2)nc2ccccc21 | > 100 | 70.7 | 49.1 | 76.5 | – | > 100 | – | – | – | – | – | – | – |
| CC(C)(C)c1cn(Cc2cc(=O)oc3cc(O)ccc23)nn1 | 67.6 | > 100 | 81.1 | > 100 | – | > 100 | > 256 | 128 (≈ 428 µM) | > 256 | > 256 | > 256 | > 256 | – |
| O=c1cc(Cn2cc(CNS(=O)(=O)c3ccc([N+](=O)[O-])cc3)nn2)c2ccc(O)cc2o1 | > 100 | > 100 | > 100 | > 100 | < 0.01 | > 100 | > 256 | 256 (≈ 560 µM) | > 256 | > 256 | > 256 | > 256 | – |
| O=c1cc(Cn2cc(CNS(=O)(=O)c3ccc(Cl)cc3)nn2)c2ccc(O)cc2o1 | 47.9 | 31.4 | 58.5 | 81.9 | 0.82 | > 100 | – | – | – | – | – | – | – |
| O=c1cc(Cn2cc(CNS(=O)(=O)c3ccc(F)cc3)nn2)c2ccc(O)cc2o1 | 88.5 | 76.7 | > 100 | > 100 | 24.9 | > 100 | > 256 | 64 (≈ 149 µM) | > 256 | > 256 | > 256 | > 256 | – |
| CCCCCCc1cn(Cc2cc(=O)oc3cc(O)ccc23)nn1 | 66.2 | 61.6 | 59 | > 100 | 58.5 | > 100 | – | – | – | – | – | – | – |
| O=c1cc(Cn2cc(CNS(=O)(=O)c3ccc(F)cc3Cl)nn2)c2ccc(O)cc2o1 | 91.9 | 74.8 | 74.9 | > 100 | 1.45 | > 100 | > 256 | 32 (≈ 68.8 µM) | > 256 | > 256 | > 256 | > 256 | – |
| Cc1ccc(S(=O)(=O)NCc2cn(Cc3cc(=O)oc4cc(O)ccc34)nn2)cc1 | 46.4 | 29.8 | 55.7 | 68.9 | 0.03 | 92.2 | > 256 | 64 (≈ 150 µM) | > 256 | > 256 | 256 (≈ 600 µM) | > 256 | – |
| O=c1cc(Cn2cc(-c3cc(F)cc(F)c3)nn2)c2ccc(O)cc2o1 | 21.1 | 38.9 | 27.6 | > 100 | – | 66.7 | – | – | – | – | – | – | >4 |
| CCCCCc1ccc(-c2cn(Cc3cc(=O)oc4cc(O)ccc34)nn2)cc1 | 13.7 | 27.3 | 24.6 | 50.4 | – | 39.6 | > 256 | 8 (≈ 20.5 µM) | > 256 | > 256 | > 256 | > 256 | – |
| O=c1cc(Cn2cc(CSC(=S)N3CCOCC3)nn2)c2ccc(O)cc2o1 | 70.2 | 99.4 | 40.8 | 56.3 | 59.1 | ≥ 100 | > 256 | 32 (≈ 76.5 µM) | > 256 | > 256 | > 256 | > 256 | – |
| O=c1cc(Cn2cc(CCCCl)nn2)c2ccc(O)cc2o1 | 30.1 | > 100 | 49.6 | 75.8 | – | 59.8 | – | – | – | – | – | – | – |
| CCCC1CCC(c2ccc(-c3cn(Cc4cc(=O)oc5cc(O)ccc45)nn3)cc2)CC1 (centres undefined) | 41 | 30.4 | 34.3 | 52.8 | 7.91 | 37.5 | > 256 | 64 (≈ 144 µM) | > 256 | > 256 | > 256 | > 256 | – |
| O=c1cc(Cn2cc(CCO)nn2)c2ccc(O)cc2o1 | 90.3 | > 100 | > 100 | > 100 | – | > 100 | – | – | – | – | – | – | – |
| CCCCc1ccc(-c2cn(Cc3cc(=O)oc4cc(O)ccc34)nn2)cc1 | 13.8 | 48.4 | 39 | 69.8 | – | 49.2 | > 256 | 64 (≈ 170 µM) | > 256 | > 256 | > 256 | > 256 | – |
| O=c1cc(Cn2cc(CSC(=S)N3CCNCC3)nn2)c2ccc(O)cc2o1 | 96 | > 100 | > 100 | > 100 | > 100 | > 100 | > 256 | 16 (≈ 38.3 µM) | > 256 | > 256 | > 256 | > 256 | – |
| O=c1cc(Cn2cc(C3CC3)nn2)c2ccc(O)cc2o1 | 91.7 | > 100 | > 100 | > 100 | – | > 100 | – | – | – | – | – | – | – |
| O=c1cc(Cn2cc(CCCO)nn2)c2ccc(O)cc2o1 | 96.2 | > 100 | 90.2 | > 100 | – | > 100 | – | – | – | – | – | – | – |
| CCCCCCc1ccc(-c2cn(Cc3cc(=O)oc4cc(O)ccc34)nn2)cc1 | 8.87 | 9.16 | 8.73 | > 100 | 14 | 36.8 | > 256 | 16 (≈ 39.7 µM) | > 256 | > 256 | > 256 | > 256 | – |
| CC(O)c1cn(Cc2cc(=O)oc3cc(O)ccc23)nn1 (centres undefined) | > 100 | > 100 | > 100 | > 100 | – | > 100 | – | – | – | – | – | – | – |
| Cc1ccc2c(Cn3cc(CNc4ccc(-c5nc6ccc(C)cc6s5)cc4)nn3)cc(=O)oc2c1 | 46.2 | 94.7 | 51.4 | 34.9 | – | ≥ 100 | – | – | – | – | – | – | – |
| O=c1cc(Cn2cc(-c3ccc(Br)cc3)nn2)c2ccc(O)cc2o1 | 32.3 | 61.1 | 40.2 | 52.9 | – | 97.7 | > 256 | 256 (≈ 643 µM) | > 256 | > 256 | > 256 | > 256 | – |
| CCCCCCCCc1cn(Cc2cc(=O)oc3cc(O)ccc23)nn1 | 46 | 34.2 | 35.1 | 62.6 | 43.4 | 50.9 | > 256 | 256 (≈ 720 µM) | > 256 | > 256 | > 256 | > 256 | – |
| O=c1cc(Cn2cc(CCCCO)nn2)c2ccc(O)cc2o1 | > 100 | > 100 | > 100 | > 100 | – | > 100 | – | – | – | – | – | – | – |
| O=c1cc(Cn2cc(CCc3ccccc3)nn2)c2ccc(O)cc2o1 | 24.8 | 50.5 | 35.1 | > 100 | – | 84.4 | – | – | – | – | – | – | >4 |
| CC(C)(O/N=C(\C(=O)N[C@@H]1C(=O)N2C(C(=O)[O-])=C(C[n+]3ccccc3)CS[C@H]12)c1csc(N)n1)C(=O)O [CEFTAZIDIME] | – | – | – | – | – | – | > 256 | 256 (≈ 468 µM) | 16 (≈ 29.3 µM) | 4 (≈ 7.32 µM) | 64 (≈ 117 µM) | 0.5 (≈ 0.915 µM) | – |
| O=C(O)c1cn(C2CC2)c2cc(N3CCNCC3)c(F)cc2c1=O [CIPROFLOXACIN] | – | – | – | – | – | – | > 256 | 0.5 (≈ 1.51 µM) | < 0.125 | < 0.125 | 0.25 (≈ 0.754 µM) | < 0.125 | – |
